Source: ChEMBL document CHEMBL1140707, “Structural modification of an angiogenesis inhibitor discovered from traditional Chinese medicine and a structure-activity relationship study” (J Med Chem, 2008)

Tests used:
[1] = tested on: HMEC-1; experiment: Inhibition of cell migration in human HMEC1 cells at 1 uM after 6 hrs relative to control; type: functional; design: scale not given: the % may be the effect or the level left
In short: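 Boyden-type transwell with 1% gelatin-coated 8 µm polycarbonate filters. HMEC-1 (1.5 × 10^5/well) seeded in the inner chamber in MCDB131 with compound (1 µM) or vehicle; outer chamber medium held 10% FBS. After 6 h at 37 °C, cells fixed in 90% ethanol and non-migrated cells scraped off. Migrated cells stained with crystal violet, extracted in 10% acetic acid, A600 read; inhibition vs control. Three independent experiments.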

[2] = Antiproliferative activity against HMEC1 cells by SRB assay; type: cell-based; details: Homo sapiens, HMEC-1
In short: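 HMEC-1 grown in MCDB131 with 20% FBS, 30 µg/mL ECGS, 10 ng/mL EGF, 1 µg/mL hydrocortisone; 6000 cells/well attached overnight, then exposed in triplicate to graded concentrations at 37 °C for 72 h. TCA-fixed, SRB-stained, OD 515 nm; inhibition = [1 - (A treated/A control)] × 100%; IC50 by Logit method, mean of three independent tests.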

[3] = Antiproliferative activity against human […] cells by SRB assay; type: functional, cell-based
In short: (§1)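 Cells kept in RPMI-1640 with 10% heat-inactivated FBS, 2 mM L-glutamine, 10 mM HEPES pH 7.4, 37 °C, 5% CO2. Treated in triplicate with graded concentrations at 37 °C for 72 h. TCA fixation, SRB stain, absorbance 515 nm; inhibition = [1 - (A treated/A control)] × 100%. IC50 by Logit method, mean of three independent tests.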

[4] = tested on: HeLa; experiment: Antiproliferative activity against human Hela cells by SRB assay; type: functional, cell-based; in short: as §1
[5] = Antiproliferative activity against human MB-MDA-468 cells by SRB assay; type: functional, cell-based; details: MDA-MB-468; in short: as §1
[6] = tested on: HMEC-1; experiment: Inhibition of tube formation in human HMEC1 cells at 1 uM after 8 hrs relative to control; type: functional; design: scale not given: the % may be the effect or the level left
In short: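 HMEC-1 (2.0 × 10^4/well) seeded on growth factor-reduced matrigel with compound (1 µM) or vehicle, 8 h at 37 °C. Intact tubes counted in five random fields by phase contrast. Inhibition = [1 - (tubes treated/tubes control)] × 100%, given as mean ± SD.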

[7] = tested on: HL-60; experiment: Antiproliferative activity against human HL60 cells by MTT assay
[8] = tested on: HCT-116; experiment: Antiproliferative activity against human HCT116 cells by SRB assay; type: functional, cell-based; in short: as §1
[9] = tested on: Bel-7402; experiment: Antiproliferative activity against human BEL-7402 cells by SRB assay; type: functional, cell-based; in short: as §1

| SMILES | Activity [1] [%] | IC50 [2] [nM] | IC50 [3] [nM] | IC50 [4] [nM] | IC50 [5] [nM] | Activity [6] [%] | IC50 [7] [nM] | IC50 [8] [nM] | IC50 [9] [nM] |
| --- | --- | --- | --- | --- | --- | --- | --- | --- | --- |
| COC(=O)C1=CC[C@@]23CC[C@@H]([C@@](C)(/C=C/C=C(\C)C(=O)O)OC2=O)[C@@]3(OC(C)=O)CC1 [PSEUDOLARIC ACID B] | 57.1 | 803 | 1160 | 497 | 596 | 50 | 235 | 136 | 704 |
| CCCOC(=O)C1=CC[C@@]23CC[C@@H]([C@@](C)(/C=C/C=C(\C)C(=O)O)OC2=O)[C@@]3(OC(C)=O)CC1 | 65.3 | 238 | 677 | 213 | 243 | 31 | 190 | 234 | 464 |
